Data: ChEMBL document CHEMBL2380206, “Discovery of potent, selective chymase inhibitors via fragment linking strategies” (J Med Chem, 2013)

tested on: Liver microsomes; assay: Metabolic stability in human liver microsomes assessed as GSH adduct formation incubated for 3 min prior to NADPH addition measured after 2 hrs by mass spectrometric analysis

Row | Stability | Compound
1 | Stable | CCCC(CC(=O)O)n1c(=O)n(Cc2cc(Cl)cc3c2CC(=O)N3)c2ccccc21 (stereo not given)

species: Homo sapiens; assay: Selectivity ratio of IC50 for human cathepsin G to IC50 for recombinant human chymase
Summary of the method: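 Both IC50s from the same fluorogenic rhodamine 110 bis(Suc-Ala-Ala-Pro-Phe-amide) assay, 1 h at 28 °C/80% humidity, ex 485 / em 530 nm, with 0.01% CHAPS, 100 μM TCEP and 1% DMSO. Chymase: 500 pM recombinant human enzyme, 100 nM substrate, 20 mM Tris-HCl pH 8.0, 50 mM NaCl. Cathepsin G: 4 nM enzyme, 300 nM substrate, PBS plus 10 mM HEPES pH 7.4.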

Row | Ratio IC50 | Compound
2 | 10 | Cc1cccc2scc(Cn3c(SCCCC(=O)O)nc4ccccc43)c12

target: T1, Cathepsin G (Homo sapiens, UniProt P08311); assay: Inhibition of human cathepsin G using bis(succinoyl-L-alanyl-L-prolyl-L-phenylalanylamide) as substrate after 1 hr by fluorescence assay
T1 sequence (P08311 whole entry): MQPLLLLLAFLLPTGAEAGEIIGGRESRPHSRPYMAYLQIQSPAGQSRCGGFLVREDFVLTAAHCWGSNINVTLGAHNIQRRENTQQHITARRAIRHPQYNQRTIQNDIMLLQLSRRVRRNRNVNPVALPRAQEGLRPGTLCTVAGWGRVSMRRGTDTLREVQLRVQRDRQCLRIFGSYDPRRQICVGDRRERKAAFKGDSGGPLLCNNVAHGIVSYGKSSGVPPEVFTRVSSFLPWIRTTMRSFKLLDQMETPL

Row | IC50 [µM] | Compound
3 | > 10 | CCCC(CC(=O)O)n1c(=O)n(Cc2cc(Cl)cc3c2CC(=O)N3)c2ccccc21 (stereo not given)
4 | 0.052 | Cc1cccc2scc(Cn3c(SCCCC(=O)O)nc4ccccc43)c12
5 | 5.4 | CCCC(CC(=O)O)n1c(=O)n(Cc2cc(Br)cc3c2CC(=O)N3)c2ccccc21 (stereo not given)
6 | > 1000 | O=C1Cc2ccc(Cl)cc2N1
7 | > 10 | O=C(O)CCn1c(=O)n(Cc2cc(Br)cc3c2CC(=O)N3)c2ccccc21
8 | 1.4 | Cc1cccc2scc(Cn3c(=O)n(CCCC(=O)O)c4ccccc43)c12
9 | > 10 | CCCC(CC(=O)O)n1c(=O)n(Cc2cccc3c2CC(=O)N3)c2ccccc21 (stereo not given)
10 | > 10 | CCCC(Cn1c(=O)n(Cc2cc(Br)cc3c2CC(=O)N3)c2ccccc21)C(=O)O (stereo not given)

Further lines, the molecule ahead of its results:

Row | Compound | IC50 [µM]
11 | O=C(O)CCn1c(=O)n(Cc2cc(Cl)cc3c2CC(=O)N3)c2ccccc21 | > 10
12 | CCCC(Cn1c(=O)n(Cc2cc(Br)cc3[nH]c(=O)sc23)c2ccccc21)C(=O)O (stereo not given) | > 10
13 | O=C(O)CCCSc1nc2ccccc2n1Cc1cc(Cl)cc2c1CC(=O)N2 | 3.8

target: T2, Chymase (Homo sapiens, UniProt P23946); assay: Inhibition of recombinant human chymase using bis(succinoyl-L-alanyl-L-prolyl-L-phenylalanylamide) as substrate after 1 hr by fluorescence assay
T2 sequence (P23946 whole entry): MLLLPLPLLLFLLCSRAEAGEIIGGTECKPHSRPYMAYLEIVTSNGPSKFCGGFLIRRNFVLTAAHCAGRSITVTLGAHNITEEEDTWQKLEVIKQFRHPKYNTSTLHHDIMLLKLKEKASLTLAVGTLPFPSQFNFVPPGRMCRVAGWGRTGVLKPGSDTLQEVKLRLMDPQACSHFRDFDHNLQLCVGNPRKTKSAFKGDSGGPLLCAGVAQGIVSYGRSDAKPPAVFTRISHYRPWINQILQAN

Row | IC50 [mM] | Compound
14 | > 1 | O=C1NCc2ccc(Cl)cc21
15 | > 1 | O=C1Cc2ccccc2N1 [OXINDOLE]

Second part, the molecule before the results:

Row | Compound | IC50 [mM]
16 | O=C1Cc2c(Cl)cccc2N1 | > 1
17 | O=C1Cc2cccc(Cl)c2N1 | > 1
18 | O=C1Cc2cc(Cl)ccc2N1 | > 1
19 | O=C1Cc2ccc(Br)cc2N1 | 0.57
20 | CN1C(=O)Cc2ccc(Cl)cc21 | > 1
